≈ marks a conversion by molar mass, not a printed value.
Assays:
[1] = system: Mycobacterium tuberculosis; test: Antimycobacterial activity against Mycobacterium tuberculosis H37Rv ATCC 27294 at 6.25 ug/mL by radiometric method; assay type: functional
[2] = Cytotoxicity against human THP1 cells assessed as cell viability at 1 ug/100 mL after 72 hrs by MTT assay; assay type: cell-based; conditions: THP-1 cells, read-out: Activity
In short: (§1)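 Monocytic THP-1 cells were seeded at 10,000 cells/100 µL and cultured at 37 °C in 5% CO2. Compounds were added at 1 or 10 µg/100 µL, with medium plus DMSO as live control. After 24 or 72 h, MTT (stock 5 mg/mL) was added for 4 h, then isopropanol. Absorbance was read at 540 nm and reported as percent viability. Triplicates, mean of three readings.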

[3] = Cytotoxicity against human THP1 cells assessed as cell viability at 1 ug/100 mL after 24 hrs by MTT assay; assay type: cell-based; conditions: THP-1 cells, read-out: Activity; in short: as §1
[4] = system: Mycobacterium tuberculosis; test: Antimycobacterial activity against Mycobacterium tuberculosis H37Rv ATCC 27294 assessed as growth index at 6.25 ug/mL after 8 days by radiometric method; assay type: functional
In short: (§2)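 M. tuberculosis H37Rv (ATCC 27294) in a BACTEC 460 radiometric culture. A single 6.25 µg/mL dose was given on day 1. Growth index was read daily from day 1 to day 9 against an untreated culture and an isoniazid-treated culture under identical conditions. Three independent readings were taken. Compounds were dissolved in DMSO.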

[5] = system: Mycobacterium tuberculosis; test: Antimycobacterial activity against Mycobacterium tuberculosis H37Rv ATCC 27294 assessed as growth index at 6.25 ug/mL after 4 days by radiometric method; assay type: functional; in short: as §2
[6] = system: Mycobacterium tuberculosis; test: Antimycobacterial activity against Mycobacterium tuberculosis H37Rv ATCC 27294 by radiometric method; assay type: functional
In short: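 MIC against H37Rv by the BACTEC radiometric method. Five concentrations were tested: 6.25, […], 1.56, 0.78 and 0.39 µg/mL. Compounds were dissolved in DMSO.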

[7] = system: Mycobacterium tuberculosis; test: Antimycobacterial activity against Mycobacterium tuberculosis H37Rv ATCC 27294 assessed as growth index at 6.25 ug/mL after 2 days by radiometric method; assay type: functional; in short: as §2
[8] = system: Mycobacterium tuberculosis; test: Antimycobacterial activity against Mycobacterium tuberculosis H37Rv ATCC 27294 assessed as growth index at 6.25 ug/mL after 9 days by radiometric method; assay type: functional; in short: as §2
[9] = Cytotoxicity against human THP1 cells assessed as cell viability at 10 ug/100 mL after 72 hrs by MTT assay; assay type: cell-based; conditions: THP-1 cells, read-out: Activity; in short: as §1
[10] = Cytotoxicity against human THP1 cells assessed as cell viability at 10 ug/100 mL after 24 hrs by MTT assay; assay type: cell-based; conditions: THP-1 cells, read-out: Activity; in short: as §1
[11] = system: Mycobacterium tuberculosis; test: Antimycobacterial activity against Mycobacterium tuberculosis H37Rv ATCC 27294 assessed as growth index at 6.25 ug/mL after 7 days by radiometric method; assay type: functional; in short: as §2
[12] = system: Mycobacterium tuberculosis; test: Antimycobacterial activity against Mycobacterium tuberculosis H37Rv ATCC 27294 assessed as growth index at 6.25 ug/mL after 1 day by radiometric method; assay type: functional; in short: as §2
[13] = system: Mycobacterium tuberculosis; test: Antimycobacterial activity against Mycobacterium tuberculosis H37Rv ATCC 27294 assessed as growth index at 6.25 ug/mL after 3 days by radiometric method; assay type: functional; in short: as §2
[14] = system: Mycobacterium tuberculosis; test: Antimycobacterial activity against Mycobacterium tuberculosis H37Rv ATCC 27294 assessed as growth index at 6.25 ug/mL after 6 days by radiometric method; assay type: functional; in short: as §2
[15] = system: Mycobacterium tuberculosis; test: Antimycobacterial activity against Mycobacterium tuberculosis H37Rv ATCC 27294 assessed as growth index at 6.25 ug/mL after 5 days by radiometric method; assay type: functional; in short: as §2
[16] = system: Mycobacterium tuberculosis; test: Antimycobacterial activity against Mycobacterium tuberculosis H37Rv ATCC 27294 assessed as growth inhibition at 6.25 ug/mL after 7 to 9 days by radiometric method; assay type: functional; conditions: read-out: GI
In short: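 Single-concentration screen against H37Rv (ATCC 27294) by the BACTEC 460 radiometric method. Compound was added once at 6.25 µg/mL on day one. […] DMSO was the vehicle.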

Compound `COc1nc2ccc(Br)cc2cc1C(c1ccccc1)n1nnnc1C` (centres undefined) has an inhibition at 6.25 µg/mL [1] of 14%.
`COC(=O)C(C(=O)N1CCN(c2cccc(C(F)(F)F)c2)CC1)C(c1ccccc1)c1cc2cc(Br)ccc2nc1OC` (centres undefined) gave an inhibition at 6.25 µg/mL [1] of 8%.
Work on `CCOC(=O)C1CCN(C(c2ccccc2)c2cc3cc(Br)ccc3nc2OC)CC1` (centres undefined) yielded an inhibition at 6.25 µg/mL [1] of 16%.
In the case of `COc1nc2ccc(Br)cc2cc1C(c1ccccc1)N1CCCCC1` (centres undefined), the inhibition at 6.25 µg/mL [1] is reported as 53%.
`COc1nc2ccc(Br)cc2cc1C(c1ccccc1)N1CCOCC1` (centres undefined) showed an inhibition at 6.25 µg/mL [1] of 69%.
`COC(=O)C(C(=O)N1CCOCC1)C(c1ccccc1)c1cc2cc(Br)ccc2nc1OC` (centres undefined) gave an inhibition at 6.25 µg/mL [1] of 5%.
Compound `COC(=O)C(C(=O)N1CCCC1)C(c1ccccc1)c1cc2cc(Br)ccc2nc1OC` (centres undefined) has an inhibition at 6.25 µg/mL [1] of 5%.
In the case of `COC(=O)C(C(=O)N1CCCCC1)C(c1ccccc1)c1cc2cc(Br)ccc2nc1OC` (centres undefined), the inhibition at 6.25 µg/mL [1] is reported as 11%.
Work on `COc1nc2ccc(Br)cc2cc1C(c1ccccc1)N1CCN(c2cccc(C(F)(F)F)c2)CC1` (centres undefined) yielded a viability at 72 h, 1 ug/100 mL [2] of 100%, a viability at 24 h, 1 ug/100 mL [3] of 87% and a Growth_index [4] of 0. The Growth_index [5] was 0, the MIC [6] was 6.25 µg/mL (≈ 11.2 µM) and the Growth_index [7] was 0. It also gave a Growth_index [8] of 0, a viability at 72 h, 10 ug/100 mL [9] of 97% and a viability at 24 h, 10 ug/100 mL [10] of 97%. The Growth_index [11] was 0, the Growth_index [12] was 1 and the Growth_index [13] was 0. It also gave a Growth_index [14] of 0, an inhibition at 6.25 µg/mL [1] of 100% and a Growth_index [15] of 0. The inhibition of growth at 6.25 µg/mL [16] was 100%.
For `COc1nc2ccc(Br)cc2cc1C(c1ccccc1)n1ccc2ccccc21` (centres undefined), the inhibition at 6.25 µg/mL [1] was 8%.
With `COc1nc2ccc(Br)cc2cc1C(c1ccccc1)n1cnc([N+](=O)[O-])c1` (centres undefined) the inhibition at 6.25 µg/mL [1] was 14%.
`COc1nc2ccc(Br)cc2cc1C(NCc1ccncc1)c1ccccc1` (centres undefined) showed an inhibition at 6.25 µg/mL [1] of 17%.
Work on `CCOC(=O)C1CCCN1C(c1ccccc1)c1cc2cc(Br)ccc2nc1OC` (centres undefined) yielded an inhibition at 6.25 µg/mL [1] of 18%.
In the case of `CCOC(=O)C(c1cccc2ccccc12)C(c1ccccc1)c1cc2cc(Br)ccc2nc1OC` (mixture of isomers), the inhibition at 6.25 µg/mL [1] is reported as 0%.
Work on `COC(=O)C(C(=O)n1cccn1)C(c1ccccc1)c1cc2cc(Br)ccc2nc1OC` (mixture of isomers) yielded an inhibition at 6.25 µg/mL [1] of 22%.
Compound `COc1nc2ccc(Br)cc2cc1C(Nc1ccc2oc(=O)ccc2c1)c1ccccc1` (racemic) has a viability at 72 h, 1 ug/100 mL [2] of 100%, a viability at 24 h, 1 ug/100 mL [3] of 100% and a Growth_index [4] of 53. For the same compound, the Growth_index [5] was 45, the MIC [6] was 6.25 µg/mL (≈ 12.8 µM) and the Growth_index [7] was 27. The Growth_index [8] was 55, the viability at 72 h, 10 ug/100 mL [9] was 100% and the viability at 24 h, 10 ug/100 mL [10] was 100%. The Growth_index [11] was 53, the Growth_index [12] was 15 and the Growth_index [13] was 37. The Growth_index [14] was 48, the inhibition at 6.25 µg/mL [1] was 92.5% and the Growth_index [15] was 52. For the same compound, the inhibition of growth at 6.25 µg/mL [16] was 92.5%.
Compound `COc1nc2ccc(Br)cc2cc1C(c1ccccc1)n1cccn1` (racemic) has a viability at 72 h, 1 ug/100 mL [2] of 100%, a viability at 24 h, 1 ug/100 mL [3] of 71% and a Growth_index [4] of 0. The Growth_index [5] was 0, the MIC [6] was 6.25 µg/mL (≈ 15.9 µM) and the Growth_index [7] was 0. The Growth_index [8] was 0, the viability at 72 h, 10 ug/100 mL [9] was 98% and the viability at 24 h, 10 ug/100 mL [10] was 75%. It also gave a Growth_index [11] of 0, a Growth_index [12] of 1 and a Growth_index [13] of 0. It also gave a Growth_index [14] of 0, an inhibition at 6.25 µg/mL [1] of 99.5% and a Growth_index [15] of 0. It also gave an inhibition of growth at 6.25 µg/mL [16] of 99.5%.
`COc1nc2ccc(Br)cc2cc1C(c1ccccc1)n1ccnc1` (racemic) gave a viability at 72 h, 1 ug/100 mL [2] of 67%, a viability at 24 h, 1 ug/100 mL [3] of 74% and a Growth_index [4] of 35. It also gave a Growth_index [5] of 28, an MIC [6] of 6.25 µg/mL (≈ 15.9 µM) and a Growth_index [7] of 22. The Growth_index [8] was 56, the viability at 72 h, 10 ug/100 mL [9] was 67% and the viability at 24 h, 10 ug/100 mL [10] was 56%. The Growth_index [11] was 35, the Growth_index [12] was 12 and the Growth_index [13] was 25. It also gave a Growth_index [14] of 33, an inhibition at 6.25 µg/mL [1] of 94.2% and a Growth_index [15] of 34. It also gave an inhibition of growth at 6.25 µg/mL [16] of 94.2%.
With `NNC(=O)c1ccncc1` [ISONIAZID] the inhibition of growth at 6.25 µg/mL [16] was 99.3%.
